According to paper PMC6606825 (Journal of Ginseng Research, 2018):
Marks after values point to notes of the source that are not given here.

Assay: Pharmacokinetics of CK and its metabolite 20
Format: in vivo, healthy Chinese volunteers
In short: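 Healthy adults given one oral tablet dose fasting (overnight, or 10 h in a crossover food-effect arm); 30 subjects from the 100/200/400 mg groups were pooled with 24 from 200 mg fasting periods. Plasma was stored at −70°C, extracted with MTBE plus internal standards and assayed by LC-MS/MS. Cmax was observed and AUClast calculated by linear trapezoid, each divided by dose. The metabolite/parent ratio was also calculated. Genotyping used Sequenom MassARRAY, and log-transformed values were compared by one-way ANOVA.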

SMILES: CC(C)=CCC[C@](C)(O)[C@H]1CC[C@]2(C)[C@@H]1[C@H](O)C[C@@H]1[C@@]3(C)CC[C@H](O)C(C)(C)[C@@H]3CC[C@]12C [20(S)-PPD, 20(S)-protopanaxadiol]
- 20(S)-PPD AUClast/D (CFTR rs2106155 CC, mean (SD)): 0.76 (0.87)
- 20(S)-PPD Cmax/D (CFTR rs2106155 CC, mean (SD)): 0.02 (0.02)
- Ratio 20(S)-PPD/CK AUClast/D (CFTR rs2106155 CC, mean (SD)): 3.73 (6.73) %
- Ratio 20(S)-PPD/CK Cmax/D (CFTR rs2106155 CC, mean (SD)): 0.80 (1.29) %
- 20(S)-PPD AUClast/D (CFTR rs2237726 CC, mean (SD)): 0.72 (0.85)
- 20(S)-PPD Cmax/D (CFTR rs2237726 CC, mean (SD)): 0.02 (0.02)
- Ratio 20(S)-PPD/CK AUClast/D (CFTR rs2237726 CC, mean (SD)): 3.53 (6.59) %
- Ratio 20(S)-PPD/CK Cmax/D (CFTR rs2237726 CC, mean (SD)): 0.80 (1.27) %
- 20(S)-PPD AUClast/D (CFTR rs2237726 CT, mean (SD)): 0.84 (0.78)
- 20(S)-PPD Cmax/D (CFTR rs2237726 CT, mean (SD)): 0.03 (0.03)
- Ratio 20(S)-PPD/CK AUClast/D (CFTR rs2237726 CT, mean (SD)): 4.43 (5.17) %
- Ratio 20(S)-PPD/CK Cmax/D (CFTR rs2237726 CT, mean (SD)): 1.42 (2.13) %
- 20(S)-PPD AUClast/D (CFTR rs2237726 TT, mean (SD)): 1.10 (0.47)
- 20(S)-PPD Cmax/D (CFTR rs2237726 TT, mean (SD)): 0.03 (0.02)
- Ratio 20(S)-PPD/CK AUClast/D (CFTR rs2237726 TT, mean (SD)): 7.40 (10.14) %
- Ratio 20(S)-PPD/CK Cmax/D (CFTR rs2237726 TT, mean (SD)): 1.63 (2.04) %
- 20(S)-PPD AUClast/D (CFTR rs4148711 AA, mean (SD)): 0.97 (0.49)
- 20(S)-PPD Cmax/D (CFTR rs4148711 AA, mean (SD)): 0.04 (0.02)
- Ratio 20(S)-PPD/CK AUClast/D (CFTR rs4148711 AA, mean (SD)): 5.87 (7.37) %
- Ratio 20(S)-PPD/CK Cmax/D (CFTR rs4148711 AA, mean (SD)): 1.40 (1.51) %
- 20(S)-PPD AUClast/D (CFTR rs4148711 AT, mean (SD)): 0.90 (0.98)
- 20(S)-PPD Cmax/D (CFTR rs4148711 AT, mean (SD)): 0.03 (0.04)
- Ratio 20(S)-PPD/CK AUClast/D (CFTR rs4148711 AT, mean (SD)): 4.70 (7.26) %
- Ratio 20(S)-PPD/CK Cmax/D (CFTR rs4148711 AT, mean (SD)): 1.40 (2.23) %
- 20(S)-PPD AUClast/D (CFTR rs4148711 TT, mean (SD)): 0.63 (0.57)
- 20(S)-PPD Cmax/D (CFTR rs4148711 TT, mean (SD)): 0.02 (0.02)
- Ratio 20(S)-PPD/CK AUClast/D (CFTR rs4148711 TT, mean (SD)): 2.87 (3.42) %
- Ratio 20(S)-PPD/CK Cmax/D (CFTR rs4148711 TT, mean (SD)): 0.66 (0.71) %
- 20(S)-PPD AUClast/D (NR1I2 rs1464602 AA, mean (SD)): 0.69 (0.50)
- 20(S)-PPD Cmax/D (NR1I2 rs1464602 AA, mean (SD)): 0.02 (0.02)
- Ratio 20(S)-PPD/CK AUClast/D (NR1I2 rs1464602 AA, mean (SD)): 3.33 (3.32) %
- Ratio 20(S)-PPD/CK Cmax/D (NR1I2 rs1464602 AA, mean (SD)): 0.85 (0.79) %
- 20(S)-PPD AUClast/D (NR1I2 rs1464602 AG, mean (SD)): 0.85 (0.89)
- 20(S)-PPD Cmax/D (NR1I2 rs1464602 AG, mean (SD)): 0.03 (0.03)
- Ratio 20(S)-PPD/CK AUClast/D (NR1I2 rs1464602 AG, mean (SD)): 3.45 (6.88) %
- Ratio 20(S)-PPD/CK Cmax/D (NR1I2 rs1464602 AG, mean (SD)): 0.80 (1.32) %
- 20(S)-PPD AUClast/D (NR1I2 rs1464602 GG, mean (SD)): 1.09 (1.05)
- 20(S)-PPD Cmax/D (NR1I2 rs1464602 GG, mean (SD)): 0.04 (0.04)
- Ratio 20(S)-PPD/CK AUClast/D (NR1I2 rs1464602 GG, mean (SD)): 7.81 (8.88) %
- Ratio 20(S)-PPD/CK Cmax/D (NR1I2 rs1464602 GG, mean (SD)): 2.40 (3.04) %
- 20(S)-PPD AUClast/D (NR1I2 rs1523127 AA, mean (SD)): 0.87 (0.86)
- 20(S)-PPD Cmax/D (NR1I2 rs1523127 AA, mean (SD)): 0.03 (0.03)
- Ratio 20(S)-PPD/CK AUClast/D (NR1I2 rs1523127 AA, mean (SD)): 4.60 (7.04) %
- Ratio 20(S)-PPD/CK Cmax/D (NR1I2 rs1523127 AA, mean (SD)): 1.27 (1.98) %
- 20(S)-PPD AUClast/D (NR1I2 rs1523127 CA, mean (SD)): 0.73 (0.52)
- 20(S)-PPD Cmax/D (NR1I2 rs1523127 CA, mean (SD)): 0.02 (0.02)
- Ratio 20(S)-PPD/CK AUClast/D (NR1I2 rs1523127 CA, mean (SD)): 3.64 (3.52) %
- Ratio 20(S)-PPD/CK Cmax/D (NR1I2 rs1523127 CA, mean (SD)): 0.87 (0.80) %
- 20(S)-PPD AUClast/D (NR1I2 rs1523127 CC, n = 1): 0.32 (−) ^2)
- 20(S)-PPD Cmax/D (NR1I2 rs1523127 CC, n = 1): 0.01 (−) ^2)
- Ratio 20(S)-PPD/CK AUClast/D (NR1I2 rs1523127 CC, n = 1): 1.14 (−) ^2) %
- Ratio 20(S)-PPD/CK Cmax/D (NR1I2 rs1523127 CC, n = 1): 0.22 (−) ^2) %
- 20(S)-PPD AUClast/D (NR1I2 rs2276707 CC, mean (SD)): 0.79 (0.54)
- 20(S)-PPD Cmax/D (NR1I2 rs2276707 CC, mean (SD)): 0.03 (0.02)
- Ratio 20(S)-PPD/CK AUClast/D (NR1I2 rs2276707 CC, mean (SD)): 5.07 (6.48) %
- Ratio 20(S)-PPD/CK Cmax/D (NR1I2 rs2276707 CC, mean (SD)): 1.15 (1.37) %
- 20(S)-PPD AUClast/D (NR1I2 rs2276707 CT, mean (SD)): 0.79 (0.77)
- 20(S)-PPD Cmax/D (NR1I2 rs2276707 CT, mean (SD)): 0.03 (0.03)
- Ratio 20(S)-PPD/CK AUClast/D (NR1I2 rs2276707 CT, mean (SD)): 3.49 (4.74) %
- Ratio 20(S)-PPD/CK Cmax/D (NR1I2 rs2276707 CT, mean (SD)): 1.12 (1.87) %
- 20(S)-PPD AUClast/D (NR1I2 rs2276707 TT, mean (SD)): 1.04 (1.19)
- 20(S)-PPD Cmax/D (NR1I2 rs2276707 TT, mean (SD)): 0.03 (0.03)
- Ratio 20(S)-PPD/CK AUClast/D (NR1I2 rs2276707 TT, mean (SD)): 5.91 (10.37) %
- Ratio 20(S)-PPD/CK Cmax/D (NR1I2 rs2276707 TT, mean (SD)): 1.27 (1.99) %
- 20(S)-PPD AUClast/D (NR1I2 rs2472682 AA, mean (SD)): 1.08 (1.14)
- 20(S)-PPD Cmax/D (NR1I2 rs2472682 AA, mean (SD)): 0.04 (0.04)
- Ratio 20(S)-PPD/CK AUClast/D (NR1I2 rs2472682 AA, mean (SD)): 7.47 (9.73) %
- Ratio 20(S)-PPD/CK Cmax/D (NR1I2 rs2472682 AA, mean (SD)): 2.06 (2.76) %
- 20(S)-PPD AUClast/D (NR1I2 rs2472682 CA, mean (SD)): 0.66 (0.50)
- 20(S)-PPD Cmax/D (NR1I2 rs2472682 CA, mean (SD)): 0.02 (0.02)
- Ratio 20(S)-PPD/CK AUClast/D (NR1I2 rs2472682 CA, mean (SD)): 2.12 (1.73) %
- Ratio 20(S)-PPD/CK Cmax/D (NR1I2 rs2472682 CA, mean (SD)): 0.59 (0.51) %
- 20(S)-PPD AUClast/D (NR1I2 rs2472682 CC, mean (SD)): 0.87 (0.59)
- 20(S)-PPD Cmax/D (NR1I2 rs2472682 CC, mean (SD)): 0.03 (0.02)
- Ratio 20(S)-PPD/CK AUClast/D (NR1I2 rs2472682 CC, mean (SD)): 5.01 (4.45) %
- Ratio 20(S)-PPD/CK Cmax/D (NR1I2 rs2472682 CC, mean (SD)): 1.17 (0.97) %
- 20(S)-PPD AUClast/D (NR1I2 rs6785049 AA, mean (SD)): 0.75 (0.59)
- 20(S)-PPD Cmax/D (NR1I2 rs6785049 AA, mean (SD)): 0.03 (0.02)
- Ratio 20(S)-PPD/CK AUClast/D (NR1I2 rs6785049 AA, mean (SD)): 5.90 (7.79) %
- Ratio 20(S)-PPD/CK Cmax/D (NR1I2 rs6785049 AA, mean (SD)): 1.37 (1.63) %
- 20(S)-PPD AUClast/D (NR1I2 rs6785049 AG, mean (SD)): 0.72 (0.54)
- 20(S)-PPD Cmax/D (NR1I2 rs6785049 AG, mean (SD)): 0.03 (0.02)
- Ratio 20(S)-PPD/CK AUClast/D (NR1I2 rs6785049 AG, mean (SD)): 2.64 (2.47) %
- Ratio 20(S)-PPD/CK Cmax/D (NR1I2 rs6785049 AG, mean (SD)): 0.69 (0.58) %
- 20(S)-PPD AUClast/D (NR1I2 rs6785049 GG, mean (SD)): 1.11 (1.21)
- 20(S)-PPD Cmax/D (NR1I2 rs6785049 GG, mean (SD)): 0.04 (0.04)
- Ratio 20(S)-PPD/CK AUClast/D (NR1I2 rs6785049 GG, mean (SD)): 6.66 (9.43) %
- Ratio 20(S)-PPD/CK Cmax/D (NR1I2 rs6785049 GG, mean (SD)): 1.98 (2.90) %
- 20(S)-PPD AUClast/D (NR1I2 rs7643645 AA, mean (SD)): 0.95 (0.87)
- 20(S)-PPD Cmax/D (NR1I2 rs7643645 AA, mean (SD)): 0.03 (0.03)
- Ratio 20(S)-PPD/CK AUClast/D (NR1I2 rs7643645 AA, mean (SD)): 5.31 (8.06) %
- Ratio 20(S)-PPD/CK Cmax/D (NR1I2 rs7643645 AA, mean (SD)): 1.16 (1.57) %
- 20(S)-PPD AUClast/D (NR1I2 rs7643645 AG, mean (SD)): 0.66 (0.76)
- 20(S)-PPD Cmax/D (NR1I2 rs7643645 AG, mean (SD)): 0.03 (0.03)
- Ratio 20(S)-PPD/CK AUClast/D (NR1I2 rs7643645 AG, mean (SD)): 3.34 (5.02) %
- Ratio 20(S)-PPD/CK Cmax/D (NR1I2 rs7643645 AG, mean (SD)): 1.21 (2.09) %
- 20(S)-PPD AUClast/D (NR1I2 rs7643645 GG, mean (SD)): 1.14 (0.42)
- 20(S)-PPD Cmax/D (NR1I2 rs7643645 GG, mean (SD)): 0.04 (0.02)
- Ratio 20(S)-PPD/CK AUClast/D (NR1I2 rs7643645 GG, mean (SD)): 4.98 (4.18) %
- Ratio 20(S)-PPD/CK Cmax/D (NR1I2 rs7643645 GG, mean (SD)): 1.03 (0.83) %
